Measured values as given in the EternaBench riboswitch data.

Tested on: MS2 coat protein
Assay: apparent Kd, MS2 coat protein; higher = weaker binding; RNA-MaP array; FMN 200 µM where present
Procedure, shortened: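 Apparent Kd: the median of filtered binding-curve fits from single clusters. Designs were transcribed on Illumina sequencing-chip clusters by stalled E. coli RNA polymerase and titrated with SNAP-549-labelled MS2 coat protein from 0.7 or 1.5 nM, doubling to 3 µM, in 100 mM Tris-HCl pH 7.5, 80 mM KCl, 4 mM MgCl2, BSA, DTT, yeast tRNA and Tween-20. Each series ran without and then with constant ligand, and green signal was normalised to red-channel RNA signal and control-cluster median Fmax.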

[1] = designed as: ON switch for flavin mononucleotide, no ligand
[2] = ligand present: flavin mononucleotide, designed as: ON switch for flavin mononucleotide
[3] = designed as: OFF switch for flavin mononucleotide, no ligand
[4] = ligand present: flavin mononucleotide, designed as: OFF switch for flavin mononucleotide

Sequence | apparent Kd [1] | apparent Kd [2] | apparent Kd [3] | apparent Kd [4]
AAUGAGCAGUAGAAGGCAUGUCUACGGACAUGAGGAUCACCCAUGUUGUGAAUCCGAAAGGAGCGUGAGGAUAUACUGCUCUAA | 0.0856 µM | 0.0187 µM |  | 
UAAUGUGACAUGAGGAUCACCCAUGUAGACAUGGGAAGGUCGUAGGAUAUGCUGAUGAUUUUUUUGCAGAAGGACGUCAAGGAG | 0.268 µM | 0.138 µM |  | 
AUUUAGUGAGGAUAUGUGGCUUCGAUCGUGAGAUCGAGGCUACAGAAGGCACAUGAGGAUCACCCAUGUUCCUC |  |  | 0.0376 µM | 0.498 µM
UGAUACAUGAGGGUCUCCCAUGACAUGAGGAUCACCCAUGUGCAGGAUAUACGUGUGAUGGUAUAGUAGAAGGGCAGUCUAUGU |  |  | 0.102 µM | 0.133 µM
AUUUCGUCAGGAUAUCCUAGUAAUUGUUUCAUAUUUACGAAGGAGAAGGGACAUGAGGAUCACCCAUGUUGGUC |  |  | 0.0587 µM | 0.13 µM
CACAUGUGAGGAUAUGUAAUAAAGGCGACGCGGGUCGCCCGACAGAAGGCACAUGAGGAUCACCCAUGUGAUGA |  |  | 0.037 µM | 0.098 µM
AAAUUUAACGAAGGAUAUACAAACAUGAGGAUCACCCAUGUGUGUUUCGUGUUACUGAAAUUCGGGUAGAAGGUCGUAUACAUA |  |  | 0.0234 µM | 0.0181 µM
GUUUAUUUACAGAAGGUGUUUUACAUGAGGAUCACCCAUGUUUAAAGGUAUAAAGAAUUUAUUUACAAGGAUAUGUACAAUUUU | 0.0341 µM | 0.0221 µM |  | 
GUCUCAGUUGGCUUCAAGGGCGGUCAGGAUAUGCUAACGUACAUGAGGAUCACCCAUGUCCAAGUGCAGAAGGGACAUACGCCA | 0.0626 µM | 0.00785 µM |  | 
UCCGUGGCAUCUCGCGCGUGUCCACAUGAGGAUCACCCAUGUCAGGAUAUACGGAAUGUCGUUCCGUAGAAGGGACAAGGGCUG |  |  | 0.172 µM | 0.108 µM
UGCGAACAGGCUAACAUGAGGAUCACCCAUGUGGACUCAUGGUAGGAUAUCGGGAAGGAGGAAACCGAGAAGGGCCGGUGAGCA | 0.133 µM | 0.0775 µM |  | 
GCUGUGGCAUGAGGAUAUGGUCAGGUUUCCUGACCAGAAGGCAUGUCAAUAGACAUGAGGAUCACCCAUGUAGUUAACACAGCA | 0.514 µM | 0.0459 µM |  | 
CGAGUCGGUUGCCCUGCAGUACAUGAGGAUCACCCAUGUCGGAGAAGGUGCACAAAGGAAUCGGGCAAGGAUAUCCGGCGUGAA |  |  | 0.00821 µM | 0.00798 µM
GACUCGUAAGUGAGGAUAUGGCUGUGCAGCUACAGCCAGAAGGCACAUGAGGAUCACCCAUGUGAUGGAAUUUU |  |  | 0.0159 µM | 0.0306 µM
GGUACUCAAAGAGUACCAAUACGAACAUGAGGAUCACCCAUGUAGGAUAUGCUACAAAAGGAGUAGCAGAAGGACAUGUGCCUA |  |  | 0.013 µM | 0.0608 µM
GCCAUCACAUGAGGAUAUGCUCGGGUUUCCCGAGCAGAAGGCAUGUCAUAAGACAUGAGGAUCACCCAUGUAGGUAAGAUGGCA | 0.292 µM | 0.0136 µM |  | 
UGUUGUAUUACAGGAUAUCUAGUAUAUUUAUUUAGAGAAGGGUAUUCACAUGAGGAUCACCCAUGUAUAUACGAGGAAGUUGUG | 0.0411 µM | 0.0402 µM |  | 
UUGAACGUCGUAGGAUAUGUAGGAUAUUCCUACAUGAGGAUCACCCAUGUUGACAUGGAAGAAGGACAGAAGGACGAUGUCCAU | 0.567 µM | 0.00777 µM |  | 
CGCGAUGCGGUUGGCCCUGGGCGAGAGGAUAUGGGCAGCAGGACAUGAGGAUCACCCAUGUUCUCUCAGAAGGCUCGAGCAGGC | 0.247 µM | 0.0245 µM |  | 
UGUCGGAGCAGAGGAUAUUACAUGAGGAUCACCCAUGUGUGAACCAAUAGCUGGAAACAGCAAUGUAAGAAGGCUGCUCCGACA |  |  | 0.0584 µM | 0.0292 µM
GUCCUACAUGAGGAUCACCCAUGUAAGGAUAUGCUAGCGGUCGGCUGACUGACUGCUAGCAGAAGGUACAUGAU |  |  | 0.0175 µM | 0.0246 µM
GGGUACAUCGGAGGAUAUCAUGUAAAUACAUGAGGAUCACCCAUGUCGAUGGAGACAUCGGAGAUUGAGAAGGUCGAUGUACCG | 0.197 µM | 0.00952 µM |  | 
CGAUCUUCAGUCAGGAUAUGCUGGCACGAAGAGUUGUAGAAGGGACAUGAGGAUCACCCAUGUCGGACGUUGUA |  |  | 0.019 µM | 0.0174 µM
AAAUUAAGAAGAGGAUAUUGACAUGAGGAUCACCCAUGUAUUUGGGAGUGUUUACUGAAUUCUUACGAGAAGGCUUACGAAAUU |  |  | 0.221 µM | 0.212 µM
GUAACGCUUGACAUGAGGAUCACCCAUGUUAGAUUGUUAUGUCAGGAUAUAGUCUAGAAACUAGACUAGAAGGGAUAUGUUACU | 0.0696 µM | 0.0295 µM |  | 
GUACUGAAGCUUUGCUUUAGUCGUACAUGAGGAUCACCCAUGUAGGAUAUGGUAGGCAUUGCUUACUAGAAGGAUAGAGUGAUC |  |  | 0.0851 µM | 0.0549 µM
AUAAUUUUAUUUUUCCCAAGAAUCAGAAGGCGUUACAUGAGGAUCACCCAUGUUUUGUAUAGUAACGAGGAUAUGAUAUGGUUA |  |  | 0.0152 µM | 0.0147 µM
AUAUAUCAUACAGGAUAUACAUGAGGAUCACCCAUGUGUUCUCCAUAAUUGACACCAAUUAUGCUGUAGAAGGGUAUGAUAUAU |  |  | 0.0223 µM | 0.151 µM

Sequence | apparent Kd [1] | apparent Kd [2] | apparent Kd [3] | apparent Kd [4]
AUAGAAGUCUAGAAGGACCUAGCUGUAUACCAUCAGGUAUAUACGCUAGGUAGGAUAUGGGACAUGAGGAUCACCCAUGUGUUG | 0.048 µM | 0.0226 µM |  | 
AAAUUAAGUGUGAGGAUAUGCUGGUCCUUAGAUCAGCAGAAGGCACAUGAGGAUCACCCAUGUAAUAUAUUUAA |  |  | 0.0389 µM | 0.193 µM
GAUUAACAUGAGGAUCACCCAUGUGAGGAUAUGGAAUGGCACAUUGUUUGAUUCCCGUCUAGAAGGCACAUCUU |  |  | 0.0445 µM | 0.0416 µM
AAAUCGGCAGGAUAUACAUGAAAAUUAAAAAAAAAAAAAAAACAUGAGGAUCACCCAUGUAGAAGGGUCAAAAA |  |  | 0.0889 µM | 0.0892 µM
CCUAUGUGAGGAUAUGGUGUUGGCCACAGGGAAAAGGUCCUCCAGAAGGCACAUGAGGAUCACCCAUGUCGUGA |  |  | 0.0846 µM | 0.158 µM
ACAUGAGGAUCACCCAUGUUAUUUGGGAAUUAAUUUAUUUGUAGAAGGAUGUUUUCUUGUUAGUCAUAGGAUAUACUAUUAAAU |  |  | 0.0407 µM | 0.0344 µM
GAAAACAGAGGAUAUACAAAAUUAUGACGAAAGUCAUAAAAACAUGAGGAUCACCCAUGUAGAAGGCUGAAGAA |  |  | 0.029 µM | 0.0269 µM
UGUGCCGGAUCAGGAUAUCCACAGCGGCAAUCACAUGAGGAUCACCCAUGUGGAGAAGGGAUUCGCGAAUUAAUAUCUCGAUAA |  |  | 0.0335 µM | 0.0566 µM
AUUGACUGAGGAUAUUGUACUGCUGACAUGAGGAUCACCCAUGUAUGCUAACUCGGCCGUCGAGAAGGCAGUCAUG |  |  | 0.0292 µM | 0.0173 µM
AAAUCACAUGAGGAUCACCCAUGUGAGGAUAUGAUACUAUGUACUUCGGUACAUAGUAUCAGAAGGCAUAUGGA |  |  | 0.023 µM | 0.0358 µM
AAAUGCUUGUCGAUGCUCGACAUGAGGAUCACCCAUGUAUAGCAGGAUAUGCAGAACUGACUCGUGCAGAAGGGCUAUACCUAA |  |  | 0.0232 µM | 0.0696 µM
GGGUCCAUCGGAGGAUAUCAUGUAAAUACAUGAGGAUCACCCAUGUCGAUGGAGACAUCGGAGAUUGAGAAGGCCGAUGUACCG | 0.209 µM | 0.0105 µM |  | 
CGUGACGACAUAGGAUAUUGUUACAUGAGGAUCACCCAUGUCAACCAUUUAUCUCAAAUUGUUGACAAGAAGGAUGUGGUCACG | 0.0326 µM | 0.0116 µM |  | 
GAUUAACAUGAGGAUCACCCAUGUGAGGAUAUGAACUUGCCCACUUACCCUUUAGAGUUUAGAAGGCGCAUUUC |  |  | 0.0189 µM | 0.019 µM
GUAUCUUACCGAGGAUAUUUACGAUUAGUGUAGACAUGAGGAUCACCCAUGUGGCCUUAGUCACGGGAGAAGGCGGUUUGAUAC | 0.233 µM | 0.059 µM |  | 
GGCCAAGUCGAGAAGGCCGGUAGACAUGAGGAUCACCCAUGUAGUGCGUGGAGGAUAUUGAAUGGGUGGCGUAGGACCUGCGUU | 0.106 µM | 0.0186 µM |  | 
UUAUUAUAUGUAGGAUAUGCGUAUUAUUGUUAUGCAGAAGGACAUGAGGAUCACCCAUGUAUAUUAUUGUUGUAUAUUAUAUAU |  |  | 0.0235 µM | 0.043 µM
CCGUUACAUGAGGAUCACCCAUGUGAGGAUAUCGAUGUGACUAGCAGCGUGCGGGACUCGAGAAGGCACUUGGC |  |  | 0.0578 µM | 0.0415 µM
AUAGGUCAAGGAUAUACAUGAGGAUCACCCAUGUAAAUAACUCCAUCCAACUCCACAAGUAGAAGGUGAAAUAA |  |  | 0.017 µM | 0.0165 µM
UGUUGUAUUACAGGAUAUCUAUGAUUUUUUUUUAGAGAAGGGUAUUCACAUGAGGAUCACCCAUGUAUAUACGAGGAAGUUGUG | 0.0514 µM | 0.062 µM |  | 
UGAGCAUCAGGAUAUAUAUGGCGACCGUGAGGUCGAAGGUUACAUGAGGAUCACCCAUGUAGAAGGGAUGUUCU |  |  | 0.0367 µM | 0.147 µM
AUGGAUAUCACAGGAUAUGCCCGGGAUACCCGGGCAGAAGGGUGAUCCAUCCUAUGUAAAUACAUGAGGAUCACCCAUGUGUCC | 0.075 µM | 0.0712 µM |  | 
CGUGCGUAUGUGAGGAUAUGCUGGUCCUUGGAUCGGCAGAAGGCACAUGAGGAUCACCCAUGUGGUGUCGUGCA |  |  | 0.377 µM | 0.0303 µM
UAAUAAAGUGUGAGGAUAUGCUGGUCCUUGGAUCAGCAGAAGGCACAUGAGGAUCACCCAUGUAAUAUAUAAAU |  |  | 0.0972 µM | 0.292 µM
UUUAAUUUAAUUAAGAUCACAUGAGGAUCACCCAUGUAAUUAUAGGAUAUCAGCUCGUUUAGAGCUGAGAAGGAUAAUUACAUA |  |  | 0.0789 µM | 0.0534 µM
AGUGUCAUCGAGAAGGCCUCAACAUGAGGAUCACCCAUGUUGUAAUAUGGGAGGAUAUCGAUGAUACAGCUACGUUUCGUAGCU | 0.0189 µM | 0.00565 µM |  | 
CACUCAGGCACAUGAGGAUCACCCAUGUCCCGGAAGCCGAGACAGGAUAUGUGCCUCGAAUGUGCACAGAAGGGUCUACUAUGU | 0.374 µM | 0.264 µM |  | 
